High-throughput results: PubChem BioAssay, Sanford-Burnham Center for Chemical Genomics
A selection: hits, their analogues and other compounds. The true share with any hit is near 0.79%.
hIAP inh: human IAP inhibition; AID 2544; inhibition, % at 10 µM; 0.12% of 330,000 active; P09923; purified IAP, CDP-Star luminescence, 30 min;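 active = inhibition reaching a set limit with compound at 10 µM in the primary screen, cut at about 35% in these data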
Target sequence (P09923 whole entry, looked up): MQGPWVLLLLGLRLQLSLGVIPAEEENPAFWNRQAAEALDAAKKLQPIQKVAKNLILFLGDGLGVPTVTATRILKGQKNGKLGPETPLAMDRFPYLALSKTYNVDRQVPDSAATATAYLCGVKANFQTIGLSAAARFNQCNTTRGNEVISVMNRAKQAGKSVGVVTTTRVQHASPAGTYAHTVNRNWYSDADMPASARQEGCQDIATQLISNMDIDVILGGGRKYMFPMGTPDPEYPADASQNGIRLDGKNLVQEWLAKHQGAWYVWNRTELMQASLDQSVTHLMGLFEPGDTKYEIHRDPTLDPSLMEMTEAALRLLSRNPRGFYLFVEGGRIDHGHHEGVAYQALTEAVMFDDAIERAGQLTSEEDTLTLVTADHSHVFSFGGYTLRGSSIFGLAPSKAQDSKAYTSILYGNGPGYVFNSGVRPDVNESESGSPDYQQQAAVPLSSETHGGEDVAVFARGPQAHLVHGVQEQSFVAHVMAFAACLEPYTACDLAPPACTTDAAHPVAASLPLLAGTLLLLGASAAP
mIAP act: increases mouse intestinal alkaline phosphatase activity; 0.24% of 330,000 active; muIAP, CDP-Star luminescence, 30 min; active compounds read high; 1 = vehicle-only enzyme signal, 0 = enzyme-free wells; activation factor at 10 µM;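 active = activation factor of at least 2 at 20 µM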
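Assay system: mouse IAP enzyme; reagent: chemiluminescent substrate CDP-Star; dosing: test compounds delivered from DMSO solution; schedule: 30 min at room temperature; measured by: luminescence from enzymatic CDP-Star hydrolysis; controls: DMSO-only wells and no-enzyme negative control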
hIAP act: human IAP activation | AID 2524 | purified human IAP, CDP-Star luminescence, 30 min; active compounds read high; 1 = vehicle-only enzyme, 0 = enzyme-free background | 0.16% of 330,000 active | activation factor at 10 µM | P09923;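 active = activation factor of the enzyme at least 2-fold when tested at 20 µM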
bIAP inhibitor: blocks bovine intestinal alkaline phosphatase activity. purified bovine IAP, CDP-star luminescence, 30 min. inhibition, % at 20 µM. 190,000 tested, under 10 active;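 active = over 50% inhibition of intestinal alkaline phosphatase at 20 µM in the single-dose screen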
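Assay system – bovine IAP enzyme · Quantity – bovine IAP at 1/65,000,000 final dilution · Detection – CDP-star luminescence signal · Times – 30 min reaction at room temperature · Also added – CDP-star substrate at 30 µM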
bIAP act: intestinal alkaline phosphatase (bovine) activation; purified bovine IAP, CDP-star luminescence, 30 min; active compounds read high; fold of DMSO-control signal, blank-subtracted; activation factor at 20 µM; 0.17% of 200,000 active; AID 1016;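 active = activation factor of 2 or more at 20 µM, a signal rise over negative controls twice the positive control's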
mIAP block: blocks mouse intestinal alkaline phosphatase; purified mouse IAP, CDP-Star luminescence, 30 min; inhibition, % at 10 µM; 0.2% of 330,000 active;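 active = inhibition of at least 40% at 10 µM in the primary screen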
A number is an active result; 0 = inactive; - = no result given.

SMILES	hIAP inh	mIAP act	hIAP act	bIAP inhibitor	bIAP act	mIAP block
Cc1ccc(NC(=O)CSc2nc3ccccc3c(=O)n2CCCN2CCCCC2)cc1Cl	0	0	0	0	2.6	0
O=C(N/N=C/c1cc(Br)cc(Br)c1O)c1cccc(S(=O)(=O)N2CCOCC2)c1	0	0	0	-	-	41
CCOC(=O)c1cc(C)nc(Sc2ccc(C)cc2)c1C#N	0	0	0	-	-	0
Cc1cccc(NC(=S)NCC(C)CSc2ccc(Cl)cc2)c1 (stereo unspecified)	0	3.2	0	0	0	0
COc1ccccc1OCC(=O)Nc1ccc(S(=O)(=O)N(C)c2ccccc2)cc1	0	0	0	-	-	0
Cn1c(CNC(=O)CNC(=O)c2cccc(F)c2)cc(=O)n(C)c1=O	0	0	0	-	-	0
Cc1cc(N(C)C)ccc1N=Nc1ccc2ncccc2c1	40.4	0	0	-	-	0
Cc1cccc(C(=O)Nc2ccc(NC(=O)CN3CCOCC3)cc2)c1	0	0	0	-	-	0
O=C(O)CCC(=O)N1CCN(c2ncccn2)CC1	0	0	0	-	-	0
CCOC(=O)C1(CC2CCCCO2)CCN(C(=O)Nc2cccc(SC)c2)CC1 (stereo unspecified)	0	2.4	0	0	0	0
CCc1ccc(OCC(=O)N/N=C(\C)c2ccc(-n3ccnc3)cc2)cc1	0	0	0	0	2	0
CCOC(=O)C1Nc2ccc(OC(F)(F)F)cc2C2C=CCC12 (stereo unspecified)	0	0	0	-	-	0
CCCCN(CC)C(=O)Cn1cnc2ccc(S(=O)(=O)N3CCC(C)CC3)cc2c1=O	0	0	0	0	0	0
CCOC(=O)Cn1c(=O)c2c(nc3n2CC(C)CN3Cc2ccccc2)n(C)c1=O (stereo unspecified)	0	0	0	-	-	0
S=C(NCc1ccccc1)NCc1ccc(CNC(=S)NCc2ccccc2)cc1	0	3.2	0	0	0	0
COc1cc(NC(=O)COC(C)=O)cc(OC)c1OC	0	0	0	0	0	0
Cc1ccc2nc(C)c3c(c2c1)SCC3	0	0	0	-	-	0
COc1cccc(-c2nn(-c3ccccc3)cc2C(=O)OCC(=O)Nc2ncc(Cl)cc2Cl)c1	0	0	0	0	2	0
O=C(CN1CCC(c2nc3ccccc3[nH]2)CC1)Nc1ccc2c(c1)OCO2	0	0	0	0	0	0
O=C1CCCC(=O)C1CS(=O)(=O)c1ccccc1	0	0	0	0	0	0
CCOc1ccc(C(C)NC(=S)NCc2ccc(Cl)cc2)cc1 (stereo unspecified)	0	4.01	0	0	0	0
O=C(Nc1n[nH]c(C2CCCCC2)n1)C1CCCCC1	0	2.33	0	0	8.1	0
NS(=O)(=O)c1ccc(N2N=C(c3ccccc3)CC2c2ccc(F)cc2)cc1 (stereo unspecified)	0	2.1	0	0	0	0
CCc1ccc(NC(=O)Nc2cccc(OC)c2)cc1	0	2.51	0	0	0	0
O=C(COc1cc(Cl)c(Cl)cc1Cl)NC(=O)Nc1ccc2c(c1)OCCO2	0	0	0	0	2.6	0
SMILES	hIAP inh	mIAP act	hIAP act	bIAP inhibitor	bIAP act	mIAP block
CC1CCN(CCc2nc3cc(NC(=O)NC4CCCCC4)ccc3n2C)CC1	0	0	0	0	2.5	0
CCC(=O)Nc1sc2c(c1C#N)CCC2	0	0	0	0	0	0
Cc1ccc(NC(=S)NCC(C)CSc2ccc(Cl)cc2)cc1 (stereo unspecified)	0	2.7	0	0	0	0
Cn1c(=O)[nH]c(=O)c2c1nc(NCCCn1ccnc1)n2Cc1ccccc1	0	0	0	0	2.5	0
O=C(Nc1ccncc1)Nc1cccc(Cl)c1Cl	0	0	0	-	-	0
Cc1onc(-c2c(Cl)cccc2Cl)c1C(=O)Nc1ccc(N2CCOCC2)cc1	0	0	0	-	-	0
Cc1cccc(NC(=S)NCCSc2ccc(Cl)cc2)c1	0	2.2	0	0	0	0
COc1ccc(CCNC(=O)c2cc(-c3ccc(C)c(C)c3O)n[nH]2)cc1OC	0	0	0	0	0	0
Cc1nnsc1C(=O)N/N=C/c1ccccc1	0	0	0	0	5.5	0
CCc1ccccc1NC(=S)NCCSc1ccc(Cl)cc1	0	2	0	-	0	0
COc1ccc(C(C(=O)NC2CCCC2)N(Cc2ccc(C)cc2)C(=O)c2ccn[nH]2)cc1OC (stereo unspecified)	0	0	0	0	2.7	0
COc1ccc(NC(=O)N(C)C[C@H]2Oc3ccc(NC(=O)NC4CCCCC4)cc3C(=O)N([C@H](C)CO)C[C@@H]2C)cc1	0	2.05	0	-	-	0
COc1cc(NC(=O)CSCc2cnn(-c3ccccc3)c2-n2cccc2)cc(OC)c1	0	0	0	0	4.1	0
O=C(NCCc1ccccc1F)C1CCCN(c2nc3ccccc3s2)C1 (stereo unspecified)	0	0	0	-	-	0
CCC(C)[C@H]1CN=C(N)N1CCc1cccc(F)c1 (stereo partly specified)	0	0	0	-	-	0
Cc1cc(C)c(COc2ccc(/C=N/n3c(C)n[nH]c3=S)cc2)c(C)c1	0	0	0	0	0	0
O=S1(=O)CCN(OCc2ccc(Cl)cc2)CC1	0	0	0	0	0	0
COc1ccc(S(=O)(=O)N2CCOCC2)cc1NC(=O)c1ccncc1	0	0	0	-	-	0
COc1ccc(/C=C2/C(=O)N(c3ccccc3)N=C2C)cc1OC	0	0	0	-	-	0
COc1ccc(C(=O)NCc2nnc(SCC(=O)N3CCC(C)CC3)o2)cc1	0	0	0	0	0	0
CN=Cc1c(NC)nc2c(C)cccn2c1=O	0	0	0	0	0	0
Cc1ccc(S(=O)(=O)N(C)C)cc1NC(=S)NC1CCCC(C)C1C (stereo unspecified)	0	2.83	0	0	0	0
N#C/C(=C/c1ccc(-c2ccc(S(N)(=O)=O)cc2)o1)c1nc2ccccc2s1	0	0	0	0	0	57.1
Cc1ccc(NC(=O)CCCN2C(=O)/C(=C/C=C/c3ccccc3)SC2=S)cc1	0	0	0	0	0	0
